This is a sample that favours compounds with a hit; in the whole collection about 2.6% have one here.
ASAP1 GAP inh: inhibitors of human ASAP1 ArfGAP activity, primary screen, biochemical, fluorescence polarization; Arf-GAP with SH3 domain, ANK repeat and PH domain-containing protein 1 (Homo sapiens), …; ASAP1-stimulated ARF1 GTP hydrolysis, GDP FP detection; inhibition, % at 16.5 µM; hit rate 0.19% among 360,000; AID 624377, 2012; in the data active = inhibition above about 25%;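 also: 0% = vehicle with enzyme and substrate and 100% = no enzyme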
Target sequence (Q9ULH1 325-724 limits assumed): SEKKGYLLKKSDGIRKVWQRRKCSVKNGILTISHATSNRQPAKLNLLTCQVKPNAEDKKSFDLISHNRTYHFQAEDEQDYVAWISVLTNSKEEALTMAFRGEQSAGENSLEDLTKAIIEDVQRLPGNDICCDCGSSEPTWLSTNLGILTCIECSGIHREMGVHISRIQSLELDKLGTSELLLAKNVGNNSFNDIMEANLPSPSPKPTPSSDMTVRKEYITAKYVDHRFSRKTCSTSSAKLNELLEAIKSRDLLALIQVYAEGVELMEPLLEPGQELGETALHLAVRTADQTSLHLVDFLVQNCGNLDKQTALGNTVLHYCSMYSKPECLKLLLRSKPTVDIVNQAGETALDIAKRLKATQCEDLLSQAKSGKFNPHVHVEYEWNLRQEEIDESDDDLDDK
ARFGAP1 inhibitor: inhibitors of rat ARFGAP1 GAP activity, primary screen, biochemical, fluorescence polarization, GDP tracer; ADP-ribosylation factor GTPase-activating protein 1 (Rattus norvegicus), Q62848; Arfgap1-stimulated ARF1 GTP hydrolysis, GDP FP detection; inhibition, % at 16.5 µM; hit rate 0.26% among 360,000; AID 651572, 2012;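 active = inhibition above a per-plate limit, mean inhibition of low control wells plus 3 SD, cut at about 25% in these data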;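 also: 0% = DMSO wells with enzyme and 100% = wells lacking Arfgap1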
Target sequence (Q62848 1-136 limits assumed): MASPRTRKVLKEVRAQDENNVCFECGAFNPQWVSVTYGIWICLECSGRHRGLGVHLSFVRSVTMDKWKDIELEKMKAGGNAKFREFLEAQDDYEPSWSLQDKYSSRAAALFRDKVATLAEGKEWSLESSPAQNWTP
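Material: rat Arfgap1 catalytic domain, aa 1-136; also added: human ARF1(Δ1-17)-GTP substrate; compound dosing: one concentration, 16.5 µM, DMSO 1.26%; incubation: GTP hydrolysis reaction 2 h at 25 °C; measured by: Tracer-displacement fluorescence polarization with EDTA stop, 620/688 nm; evaluation: % inhibition from polarization; repeats: one replicate per compound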
esBAF inh: Bmi1 luciferase reporter increase in mESCs, primary screen, esBAF inhibitor project, mouse ES cells, Bmi1 luciferase knock-in, single point | reporter increase, % at 12.5 µM | 24 h; 100% = twice the neutral-well signal | hit rate 2% among 350,000; in the data active = activation above about 40%;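 also: 0% = median of the plate's neutral control wells and 100% = double that signal; a rise in the Bmi1 reporter signal indicates esBAF inhibition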
SMARCA2 activ: SMARCA2 (BRM) function activators, primary screen, cell-based, luminescence, high throughput; MG213 cells, MMTV-luciferase reporter, dexamethasone, overnight; activation, % at 9.1 µM; hit rate 1% among 370,000; in the data active = activation above about 7.8%;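 also: 0% = vehicle wells and 100% = reference activator wells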
Active calls of the source: *.

What do the screens show for `COc1cc(C(=O)Nc2ccc(NC(=O)c3ccco3)nc2)cc(OC)c1OC`?
ASAP1 GAP inh: 5; ARFGAP1 inhibitor: -7; esBAF inh: -5; SMARCA2 activ: -4

What do the screens show for `C[C@@H]1CN([C@H](C)CO)C(=O)c2cc(NC(=O)Nc3ccccc3)ccc2O[C@H]1CN(C)S(C)(=O)=O`?
esBAF inh: -2

How did O=c1[nH]cnc2c1ncn2C1OC(CO)C(O)C1O (configuration not stated) do in these assays?
ASAP1 GAP inh: 2; ARFGAP1 inhibitor: 3; esBAF inh: -13; SMARCA2 activ: -2

How did CCCCc1nc2cc(C(=O)N3CCCC(OCCC)C3)ccc2o1 (configuration not stated) do in these assays?
ASAP1 GAP inh: -3; ARFGAP1 inhibitor: -3; esBAF inh: 64*; SMARCA2 activ: 0

What do the screens show for `COc1cccc(/C=C/c2ccc3cccc(O)c3n2)c1OC`?
ASAP1 GAP inh: 4; ARFGAP1 inhibitor: -8; esBAF inh: 69*; SMARCA2 activ: 7

What do the screens show for `C[C@H](O)C#Cc1cnc2c(c1)C(=O)N([C@H](C)CO)C[C@H](C)[C@H](CN(C)Cc1ccccn1)O2`?
esBAF inh: -3

How did Cc1ccc(C(=O)N2CCCC2)cc1S(=O)(=O)N1CCOCC1 do in these assays?
ASAP1 GAP inh: -3; ARFGAP1 inhibitor: 2; SMARCA2 activ: -1

What do the screens show for `Cc1ccc(CNc2nc3ccccc3n2C)o1`?
ASAP1 GAP inh: 3; ARFGAP1 inhibitor: 1; esBAF inh: 42*; SMARCA2 activ: 4

Results for CC(C)CC(=O)Nc1ccc2c(c1)oc1ccccc12 ?
ASAP1 GAP inh: -11; ARFGAP1 inhibitor: -7; esBAF inh: 62*; SMARCA2 activ: 2

How did Cc1ccc2nc(-c3ccc(Cl)cc3)c(Cc3ccccc3C(F)(F)F)n2c1 do in these assays?
ASAP1 GAP inh: -6; ARFGAP1 inhibitor: 6; esBAF inh: 50*; SMARCA2 activ: 2

What do the screens show for `CCOC(=O)c1c(C)[nH]c(NC(=O)NNC(=O)c2ccccc2Cl)c1C`?
ASAP1 GAP inh: -4; ARFGAP1 inhibitor: 3; esBAF inh: 6; SMARCA2 activ: -4

How did Cc1ccc(NC(=O)CNC(=O)c2ccc(Oc3ccccc3)cc2)nc1 do in these assays?
ASAP1 GAP inh: 13; ARFGAP1 inhibitor: -3; esBAF inh: 11; SMARCA2 activ: -2

Results for O=C(c1ccc(-c2ccccc2Cl)o1)N1CCCC(C(F)(F)F)C1 (configuration not stated) ?
ASAP1 GAP inh: -6; ARFGAP1 inhibitor: -6; esBAF inh: 51*; SMARCA2 activ: 5

How did COc1ccc(Nc2ccc([N+](=O)[O-])cn2)cc1 do in these assays?
ASAP1 GAP inh: 5; ARFGAP1 inhibitor: -11; esBAF inh: 38; SMARCA2 activ: 0

What do the screens show for `C[C@@H](NC(=O)[C@H]1N[C@H]2c3ccc(C4=CCCC4)c(=O)n3C[C@H]2[C@@H]1CO)c1ccccc1`?
esBAF inh: 4

Results for N#C/C(=C(/O)c1cc2ccccc2o1)c1nc2ccccc2s1 ?
ASAP1 GAP inh: 0; ARFGAP1 inhibitor: 7; esBAF inh: 31; SMARCA2 activ: 2

Results for COCc1cn(CC[C@@H]2CC[C@@H](NC(=O)Nc3ccc(F)cc3)[C@@H](CO)O2)nn1 ?
esBAF inh: -1

How did CCCn1c(=O)c(C(=O)Nc2cccc(C)n2)c(O)c2ccccc21 do in these assays?
ASAP1 GAP inh: 13; ARFGAP1 inhibitor: 2; esBAF inh: 50*; SMARCA2 activ: 4

Results for Cn1c(=O)c2cn3c(c2n(C)c1=O)C(c1ccccc1)CC(c1ccccc1)=N3 (configuration not stated) ?
ASAP1 GAP inh: -11; ARFGAP1 inhibitor: -6; esBAF inh: 77*; SMARCA2 activ: -1

What do the screens show for `COCCNC(=O)C1CC(c2ccccc2[N+](=O)[O-])=NO1` (configuration not stated)?
ASAP1 GAP inh: -13; ARFGAP1 inhibitor: 3; esBAF inh: 3; SMARCA2 activ: 0

What do the screens show for `CC(C)(C)c1csc(NC(=O)Cc2ccc(S(=O)(=O)N3CCOCC3)s2)n1`?
ASAP1 GAP inh: 3; ARFGAP1 inhibitor: 7; esBAF inh: 43*; SMARCA2 activ: -3

What do the screens show for `COC(=O)c1cc(/C=C/c2ccccc2)[nH]n1`?
ASAP1 GAP inh: -1; ARFGAP1 inhibitor: 5; esBAF inh: 61*; SMARCA2 activ: 7

Results for COc1ccc(OC)c(-c2oc3ccccc3c(=O)c2O)c1 ?
ASAP1 GAP inh: -5; ARFGAP1 inhibitor: -3; esBAF inh: 15; SMARCA2 activ: 1

What do the screens show for `COc1ccc(/C=N/n2c(N)nc3ccccc32)cc1OC`?
ASAP1 GAP inh: 3; ARFGAP1 inhibitor: -9; esBAF inh: 26; SMARCA2 activ: 6

Results for COc1ccccc1C(=O)O/N=C(\N)c1ccc(Cl)cc1 ?
ASAP1 GAP inh: 0; ARFGAP1 inhibitor: 0; esBAF inh: 52*; SMARCA2 activ: 6

Results for CCC(=O)N1CC[C@@H]2[C@H]1c1cc(C#Cc3cccc(OC)c3)ccc1N[C@@H]2CO ?
esBAF inh: 0

Results for COc1ccc(NC(=O)c2c(F)c(F)c(F)c(F)c2F)cc1Cl ?
ASAP1 GAP inh: 1; ARFGAP1 inhibitor: 0; esBAF inh: -3; SMARCA2 activ: -3

How did CN1CCN(C(=O)c2ccc(Cn3cc(Cl)cn3)o2)CC1 do in these assays?
ASAP1 GAP inh: 4; ARFGAP1 inhibitor: 1; esBAF inh: -9; SMARCA2 activ: 7.9*

How did O=C(N/N=C/C(Br)=C/c1ccccc1)c1ccncc1 do in these assays?
ASAP1 GAP inh: -10; ARFGAP1 inhibitor: 3; SMARCA2 activ: -4

How did Cc1ccccc1-c1ccc2c(c1)O[C@H](CN(C)C(=O)c1ccccn1)[C@@H](C)CN([C@H](C)CO)S2(=O)=O do in these assays?
esBAF inh: 4

What do the screens show for `CC(=O)Oc1ccc(C)cc1-n1nc2ccccc2n1`?
ASAP1 GAP inh: -1; ARFGAP1 inhibitor: 4; esBAF inh: 40; SMARCA2 activ: 5

What do the screens show for `Cc1cc(NCc2ccccn2)n2ncc(-c3ccccc3)c2n1`?
ASAP1 GAP inh: -9; ARFGAP1 inhibitor: 8; esBAF inh: 51*; SMARCA2 activ: -3

How did COc1ccc(C(O)c2nc(-c3ccc(N(C)C)cc3)cs2)cc1 (configuration not stated) do in these assays?
ASAP1 GAP inh: -1; ARFGAP1 inhibitor: 20; esBAF inh: inconclusive; SMARCA2 activ: -1

Results for Cc1cc(Cl)n2ncc(-c3ccccc3)c2n1 ?
ASAP1 GAP inh: 9; ARFGAP1 inhibitor: 5; esBAF inh: 48*; SMARCA2 activ: 1

How did O=C(c1cc2cc(Br)ccc2o1)N1CCCC1 do in these assays?
ASAP1 GAP inh: 8; ARFGAP1 inhibitor: 1; esBAF inh: 39*; SMARCA2 activ: 3

What do the screens show for `C[C@@H]1CN([C@@H](C)CO)C(=O)Cc2cc(NC(=O)Nc3cccc4ccccc34)ccc2O[C@H]1CN(C)Cc1ccncc1`?
esBAF inh: -3

High-throughput results as filed in PubChem BioAssay.
